L major viab = Leishmania major promastigote growth inhibition, primary screen; AID 1063, 2008; actives 9% (n = 200,000); Leishmania major promastigotes, resazurin fluorescence viability; inhibition, % at 10 µM; in the data active = inhibition above about 50%;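 note: promastigotes grown with compound for 44 hours at 28 °C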
WT yeast gro inh = growth inhibition of WT strain, primary screen, mitochondrial fusion inhibitor project, WT and mutant strains, chemical genetic | inhibition, % at 10 µM | AID 1362, 2008 | actives 2.1% (n = 190,000) | mitochondrial fusion phenotypic screen; in the data active = inhibition above about 58%; tested in S. cerevisiae
ROMK mod = ROMK potassium channel modulators, primary screen, cell-based, thallium flux, MLSMR library. actives 2% (n = 130,000). AID 1918, 2009. Tet-inducible ROMK, thallium flux fluorescence; actives lie on both sides. B-score at 10 µM. ATP-sensitive inward rectifier potassium channel 1 (Homo sapiens), P48048;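 active = signal ratio slope over the read window, or its plate-corrected B-score, at least 3 SD from the plate mean, either direction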;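 note: B-score of the F/F0 ratio slope over 7 to 12 s after thallium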
Target sequence (P48048 whole entry, looked up): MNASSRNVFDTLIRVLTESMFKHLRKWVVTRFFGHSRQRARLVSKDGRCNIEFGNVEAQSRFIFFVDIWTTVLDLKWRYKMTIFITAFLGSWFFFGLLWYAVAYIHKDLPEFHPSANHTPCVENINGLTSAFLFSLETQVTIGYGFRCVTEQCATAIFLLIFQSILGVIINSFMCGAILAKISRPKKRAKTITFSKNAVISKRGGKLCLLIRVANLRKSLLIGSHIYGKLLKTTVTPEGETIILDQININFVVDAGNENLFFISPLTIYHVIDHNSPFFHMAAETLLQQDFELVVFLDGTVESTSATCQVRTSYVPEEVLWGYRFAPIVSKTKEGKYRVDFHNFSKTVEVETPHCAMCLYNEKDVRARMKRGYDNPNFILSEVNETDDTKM
Diaphorase act = compounds boosting diaphorase resazurin reduction – biochemical, uHTS, resorufin fluorescence, counter-screen for diaphorase-coupled primary assays, primary screen. AID 1229, 2008. actives 0.005% (n = 190,000). activation factor at 20 µM. Diaphorase/resazurin coupled assay, 16 min; active compounds read high; 1 = vehicle wells, 0 = NADH-free wells;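 active = diaphorase activity raised at least twofold by the compound at 20 µM; inactive = activation factor below 2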
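Material: bacterial diaphorase enzyme (C. kluyveri); amount: enzyme 0.07 U/mL final; reagent: NADH substrate 0.114 mM plus resazurin dye 0.1 mM, final; doses: single compound dose of 20 µM, 1% DMSO final; timing: 16 min enzyme reaction, ambient temperature; measured by: fluorescence of resorufin, 544 nm excitation, 590 nm emission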
Diaph inh CS = diaphorase inhibitors and chemical oxidizers, primary screen, counter-screen for diaphorase-coupled primary assays, biochemical, uHTS, resorufin fluorescence | inhibition, % at 20 µM | diaphorase resazurin-to-resorufin fluorescence, NADH, 16 min; bacterial (C. kluyveri) enzyme, not human | actives 0.69% (n = 190,000);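 active = primary screen inhibition at 20 µM above a set limit, cut at about 50% in these data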
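Assay system – diaphorase enzyme from Clostridium kluyveri · Amount – diaphorase 0.14 U/mL (working solution) · Times – reaction incubation of 16 min at room temperature · Controls – No-NADH positive control and DMSO neutral control · Signal – resorufin fluorescence 544/590 nm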
KCC2 mod = KCC2 cotransporter modulators, thallium flux, primary screen, cell-based, HEK293 KCC2, FluoZin-2 fluorescence, MLSMR. AID 1456, 2008. KCC2 cells, thallium flux FluoZin-2 fluorescence. B-score of Tl+ flux slope (higher = more flux/activation; lower = inhibition) at 10 µM. actives 2.2% (n = 190,000);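 active = thallium flux slope and its plate-corrected score both differing from the plate sample mean at a set confidence after two filtering rounds, in either direction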;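 note: slope of fluorescence scaled to starting intensity during 10 to 20 s after thallium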
Numbers stand for hits; 0 = inactive; - = no result shown. Hits are enriched below; roughly 12% of the tested compounds scored in any of these assays.

SMILES | L major viab | WT yeast gro inh | ROMK mod | Diaphorase act | Diaph inh CS | KCC2 mod
COc1ccccc1NS(=O)(=O)c1cccc(NC(=O)Nc2ccccc2)c1 | 99 | 0 | 0 | 0 | 0 | 0
O=C1CSC(c2ccccc2F)N1CCN1CCCCC1 (stereo not given) | 78 | 0 | 0 | 0 | 0 | 0
c1ccc(CCNc2ncnc3scc(C4COc5ccccc5O4)c23)cc1 (stereo not given) | 84.8 | 69.1 | 0 | 0 | 0 | 0
Cc1cccc(Cc2nnc(CCC(=O)N(C)C3CCOC3)o2)c1 (stereo not given) | 0 | 0 | 0 | 0 | 0 | 0
COc1cc(CN2CCC(C(=O)N3CCN(c4ccccc4F)CC3)CC2)ccc1O | 62.8 | 0 | 0 | 0 | 0 | -
COc1ccc(-n2cc(CNC3CCC(O)CC3)c(-c3cccc(F)c3)n2)cc1 (stereo not given) | 84 | 0 | 0 | 0 | 0 | 0
COC(=O)c1cccc(NC(=O)NC(=O)c2ccccc2Cl)c1 | - | - | - | - | - | 0
O=c1c2ccccc2nc(-c2ccccc2)n1CCCN1CCOCC1 | 0 | 0 | 0 | 0 | 0 | 0
CCOc1ccc(/C=C/C(O)=C2/C(=O)NC3(C)CC2c2ccccc2O3)cc1OC (stereo not given) | 0 | 0 | 0 | 0 | 0 | 0
S=C(NCc1ccccc1)NC1CCCCC1 | 0 | 0 | 0 | 0 | 0 | 0
CCOc1cc(CNn2cn[nH]c2=S)cc(Cl)c1OCc1ccccc1F | 0 | 69.1 | - | 0 | 0 | 0
O=C(NCCCN1CCOCC1)c1cc(-c2ccc(Br)cc2)on1 | 94 | 0 | - | 0 | 0 | 0
COc1ccc(CN2CCN(C(=O)C3CCC(CNS(=O)(=O)c4ccc(C)cc4)CC3)CC2)c(OC)c1OC (stereo not given) | 0 | 0 | 0 | 0 | 0 | 0
Nc1c2c(nc3sc4c(c13)CCCC4)CCCCCC2 | 55 | 0 | 0 | 0 | 0 | 0
O=C(N/N=C/c1cccs1)c1ccccn1 | 0 | 0 | 0 | 0 | 0 | 0
COc1ccc(C(=O)N2CCN(c3ccccc3OC)CC2)cc1 | 0 | 0 | 0 | 0 | 0 | 0
CCN1C/C(=C/c2cccc([N+](=O)[O-])c2)C(=O)/C(=C/c2cccc([N+](=O)[O-])c2)C1 | 100.4 | 88.3 | 0 | 0 | 0 | 0
COC(=O)/C(=C\c1cc(OC)c(OC)c(OC)c1)c1nc2ccccc2[nH]1 | 99.5 | 0 | 0 | 0 | 0 | 0
O=c1cc2[nH]c3ccccc3c(=O)n2nc1-c1ccccc1 | 0 | 0 | 0 | 0 | 66 | 0
CC1CN(C(=O)N[C@@H](Cc2ccccc2)C(=O)O)CC(C)O1 (stereo not given in full) | 80 | 0 | 0 | 0 | 0 | 0
COc1cc(/C=C2/C(C)=C(C#N)c3nc(N)c(C#N)c(C)c32)ccc1OCC(=O)O | 0 | 0 | 0 | 0 | 0 | 0
c1ccc(COc2cccc(CNn3cnnc3)c2)cc1 | 0 | 0 | - | 0 | 0 | 0
O=C(NNS(=O)(=O)c1cc(Cl)cc(Cl)c1)c1sccc1-n1cccc1 | 0 | 0 | - | 0 | 0 | -
CCOc1ccc(OCCN2C(=O)NC(Cc3c[nH]c4ccccc34)C2=O)cc1 (stereo not given) | 0 | 0 | - | 0 | 0 | 0
O=[N+]([O-])c1cc(/C=N/n2c(-c3ccncc3)n[nH]c2=S)ccc1Cl | 0 | 0 | - | 0 | 53 | 0
O=C(CCC(=O)Nc1ccc(Cl)cc1Cl)N/N=C/c1ccc([N+](=O)[O-])o1 | 100.7 | 0 | 0 | 0 | 0 | 0
CCOc1cc(CN2CCCC(CNC(=O)c3ccc(F)cc3)C2)ccc1OC (stereo not given) | - | - | - | - | - | 0
Nc1cccnc1Sc1ccc([N+](=O)[O-])cn1 | 0 | 0 | 0 | 0 | 50 | -
